Measurements taken from ChEMBL document CHEMBL2046289, “Novel 2-(2-(benzylthio)-1H-benzo[d]imidazol-1-yl)acetic acids: discovery and hit-to-lead evolution of a selective CRTh2 receptor antagonist chemotype” (Bioorg Med Chem Lett, 2012).
Converted amounts (≈) assume the structure as drawn.

Key:
Cytochrome P450 2C9 = Cytochrome P450 2C9 (Homo sapiens, UniProt P11712); experiment: Inhibition of CYP2C9; format: ADME
[1] = Volume of distribution at steady state in Wistar rat at 1 mg/kg, iv and 10 mg/kg, po; format: ADME, organism-based; conditions: in vivo, read-out: Vdss
In short: (§1)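 Male Wistar rats, 3 animals per experiment; intravenous dose 1 mg/kg and oral dose 10 mg/kg, each given as a solution.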

[2] = molecular target: T1, Prostaglandin D2 receptor 2 (Homo sapiens, UniProt Q9Y5Y4); experiment: Displacement of [3H]-PGD2 from human CRTh2 receptor expressed in HEK293 cells; format: cell-based
T1 sequence (Q9Y5Y4 whole entry): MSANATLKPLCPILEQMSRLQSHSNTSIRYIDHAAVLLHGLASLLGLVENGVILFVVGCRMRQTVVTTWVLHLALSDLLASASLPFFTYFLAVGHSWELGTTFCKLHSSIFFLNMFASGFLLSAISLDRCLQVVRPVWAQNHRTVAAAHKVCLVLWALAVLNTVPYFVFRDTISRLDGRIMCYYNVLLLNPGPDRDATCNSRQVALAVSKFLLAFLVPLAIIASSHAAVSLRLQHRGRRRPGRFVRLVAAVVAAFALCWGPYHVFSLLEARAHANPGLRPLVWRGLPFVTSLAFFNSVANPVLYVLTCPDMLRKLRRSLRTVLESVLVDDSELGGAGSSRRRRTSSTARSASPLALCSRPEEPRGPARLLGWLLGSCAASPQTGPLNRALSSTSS

[3] = Stability of the compound in simulated gastric fluid assessed as compound remaining after 1 hr; format: physicochemical; conditions: read-out: Stability
In short: (§2)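 Compound incubated in simulated gastric fluid for 1 h or simulated intestinal fluid for 4 h; unchanged parent recovered quantified by LC-MS, expressed as % parent remaining.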

Cytochrome P450 3A4 [4] = molecular target: T2, Cytochrome P450 3A4 (Homo sapiens, UniProt P08684); experiment: Inhibition of CYP3A4 using midazolam as substrate; format: ADME
T2 sequence (P08684 whole entry): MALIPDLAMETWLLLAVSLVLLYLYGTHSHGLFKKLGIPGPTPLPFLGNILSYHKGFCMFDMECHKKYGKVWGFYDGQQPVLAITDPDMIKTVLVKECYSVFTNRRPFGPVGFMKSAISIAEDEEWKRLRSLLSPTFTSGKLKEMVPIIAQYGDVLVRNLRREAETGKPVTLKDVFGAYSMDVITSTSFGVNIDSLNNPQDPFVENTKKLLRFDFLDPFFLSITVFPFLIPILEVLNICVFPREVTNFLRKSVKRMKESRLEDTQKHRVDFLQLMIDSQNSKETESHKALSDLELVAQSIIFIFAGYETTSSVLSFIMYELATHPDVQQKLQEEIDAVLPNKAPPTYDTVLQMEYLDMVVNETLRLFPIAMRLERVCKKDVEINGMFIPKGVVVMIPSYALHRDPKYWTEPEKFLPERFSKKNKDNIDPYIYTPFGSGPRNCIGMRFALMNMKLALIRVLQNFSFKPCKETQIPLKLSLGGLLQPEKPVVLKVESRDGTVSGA

[5] = Half life in Wistar rat at 1 mg/kg, iv and 10 mg/kg, po; format: ADME, organism-based; conditions: in vivo; in short: as §1
Cytochrome P450 2D6 = Cytochrome P450 2D6 (Homo sapiens, UniProt P10635); experiment: Inhibition of CYP2D6; format: ADME
Cytochrome P450 2D6, sequence (P10635 whole entry): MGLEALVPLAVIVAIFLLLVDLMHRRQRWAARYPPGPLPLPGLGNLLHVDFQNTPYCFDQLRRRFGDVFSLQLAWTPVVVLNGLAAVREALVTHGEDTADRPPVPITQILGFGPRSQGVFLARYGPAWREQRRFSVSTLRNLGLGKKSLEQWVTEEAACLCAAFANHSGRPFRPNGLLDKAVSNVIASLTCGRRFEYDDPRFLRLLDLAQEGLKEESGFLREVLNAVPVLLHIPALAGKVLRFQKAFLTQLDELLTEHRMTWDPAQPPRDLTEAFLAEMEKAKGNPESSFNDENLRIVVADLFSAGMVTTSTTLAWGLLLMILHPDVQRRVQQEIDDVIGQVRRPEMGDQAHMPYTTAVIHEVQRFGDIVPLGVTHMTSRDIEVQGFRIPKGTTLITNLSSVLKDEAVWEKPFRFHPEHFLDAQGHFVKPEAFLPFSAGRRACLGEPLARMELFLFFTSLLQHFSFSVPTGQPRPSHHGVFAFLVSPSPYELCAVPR

[6] = AUC in Wistar rat at 10 mg/kg, po; format: ADME, organism-based; parameters: dose 10 mg/kg, route oral; conditions: plasma; in short: as §1
[7] = molecular target: T1, Prostaglandin D2 receptor 2; experiment: Displacement of [3H]-PGD2 from human CRTh2 receptor expressed in HEK293 cells in presence of 0.5% human serum albumin; format: cell-based
[8] = Intrinsic clearance in rat liver microsomes assessed per mg protein; format: ADME, Microsome; conditions: read-out: CLH
[9] = molecular target: T1, Prostaglandin D2 receptor 2; experiment: Antagonist activity at human CRTh2 receptor expressed in HEK293 cells assessed as inhibition of PGD2-induced calcium flux by FLIPR assay; format: functional, cell-based
[10] = Solubility of the compound in 0.1 M HCl; format: physicochemical; conditions: buffer
[11] = Clearance in Wistar rat at 1 mg/kg, iv and 10 mg/kg, po; format: ADME, organism-based; conditions: in vivo; in short: as §1
[12] = Solubility of the compound in phosphate buffer at pH 7; format: physicochemical
[13] = Stability of the compound in simulated intestinal fluid assessed as compound remaining after 4 hrs; format: physicochemical; conditions: read-out: Stability; in short: as §2
[14] = Oral bioavailability in Wistar rat at 10 mg/kg; format: ADME, organism-based; conditions: in vivo; in short: as §1
[15] = molecular target: T3, Prostaglandin D2 receptor (Homo sapiens, UniProt Q13258); experiment: Displacement of [3H]-PGD2 from human DP1 receptor expressed in CHO cells; format: cell-based
T3 sequence (Q13258 whole entry): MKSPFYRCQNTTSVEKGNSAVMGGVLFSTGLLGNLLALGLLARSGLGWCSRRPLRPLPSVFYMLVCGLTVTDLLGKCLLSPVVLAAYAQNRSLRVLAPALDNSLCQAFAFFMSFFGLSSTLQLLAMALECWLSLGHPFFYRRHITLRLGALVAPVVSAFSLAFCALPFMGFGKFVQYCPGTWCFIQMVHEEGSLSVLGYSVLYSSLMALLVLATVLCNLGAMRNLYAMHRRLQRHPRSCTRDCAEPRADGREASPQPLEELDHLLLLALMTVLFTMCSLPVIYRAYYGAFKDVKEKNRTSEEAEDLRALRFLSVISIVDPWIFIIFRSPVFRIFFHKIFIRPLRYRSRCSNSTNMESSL

Cytochrome P450 3A4 [16] = molecular target: T2, Cytochrome P450 3A4; experiment: Inhibition of CYP3A4 using testosterone as substrate; format: ADME
[17] = Intrinsic clearance in rat hepatocytes assessed per 10^6 cells; format: ADME, cell-based, Hepatocyte; conditions: read-out: CLH
[18] = Lipophilicity, log D of the compound at pH 7.4; format: physicochemical; conditions: buffer
[19] = Metabolic stability of the compound in human plasma assessed as compound remaining after 4 hrs; format: ADME, cell-free; conditions: read-out: Stability
Thromboxane A2 receptor = molecular target: T4, Thromboxane A2 receptor (Homo sapiens, UniProt P21731); experiment: Antagonist activity at human TP receptor by FLIPR assay; format: functional
T4 sequence (P21731 whole entry): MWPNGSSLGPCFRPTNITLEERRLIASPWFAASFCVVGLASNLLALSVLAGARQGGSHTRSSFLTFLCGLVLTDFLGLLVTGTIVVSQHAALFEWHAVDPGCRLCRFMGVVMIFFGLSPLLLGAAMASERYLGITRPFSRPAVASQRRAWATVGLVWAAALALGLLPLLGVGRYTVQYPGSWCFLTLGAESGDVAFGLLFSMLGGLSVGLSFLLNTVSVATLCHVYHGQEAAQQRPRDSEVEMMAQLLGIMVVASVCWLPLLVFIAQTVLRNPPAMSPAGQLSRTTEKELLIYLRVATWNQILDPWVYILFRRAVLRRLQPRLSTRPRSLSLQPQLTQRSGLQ

[20] = Solubility of the compound in Tris buffer at pH 9; format: physicochemical
[21] = Intrinsic clearance in human liver microsomes assessed per mg protein; format: ADME, Microsome; conditions: read-out: CLH

Cytochrome P450 2C9, sequence (P11712 whole entry): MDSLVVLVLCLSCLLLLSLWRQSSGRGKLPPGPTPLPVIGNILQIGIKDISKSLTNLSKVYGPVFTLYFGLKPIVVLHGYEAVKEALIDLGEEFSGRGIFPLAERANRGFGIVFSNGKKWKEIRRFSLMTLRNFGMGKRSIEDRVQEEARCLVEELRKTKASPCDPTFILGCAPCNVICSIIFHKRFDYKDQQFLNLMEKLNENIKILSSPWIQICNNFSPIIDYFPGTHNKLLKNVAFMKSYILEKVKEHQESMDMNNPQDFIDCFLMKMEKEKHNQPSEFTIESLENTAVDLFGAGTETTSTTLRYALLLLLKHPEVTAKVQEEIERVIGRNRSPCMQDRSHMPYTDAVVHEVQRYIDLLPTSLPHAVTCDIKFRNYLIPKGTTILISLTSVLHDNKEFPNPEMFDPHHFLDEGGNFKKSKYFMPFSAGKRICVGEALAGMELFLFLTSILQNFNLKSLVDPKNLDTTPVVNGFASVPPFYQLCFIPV

| Compound | IC50 (Cytochrome P450 2C9) [µM] | Vd [1] [L/kg] | IC50 [2] [µM] | remaining at 1 h [3] [%] | IC50 (Cytochrome P450 3A4 [4]) [µM] | half-life [5] [h] | IC50 (Cytochrome P450 2D6) [µM] | AUC [6] [ng·h/mL] | IC50 [7] [µM] | microsomal CLint [8] [µL/min/mg] | IC50 [9] [µM] | solubility [10] [µg/mL] | clearance [11] [mL/min/kg] | solubility [12] [µg/mL] | remaining at 4 h [13] [%] | bioavailability [14] [%] | IC50 [15] [µM] | IC50 (Cytochrome P450 3A4 [16]) [µM] | hepatocyte CLint [17] [µL/min/1e6 cells] | logD [18] | also measured |
| --- | --- | --- | --- | --- | --- | --- | --- | --- | --- | --- | --- | --- | --- | --- | --- | --- | --- | --- | --- | --- | --- |
| COc1ccc(C(C)=O)cc1CSc1nc2ccccc2n1CC(=O)O | 24 | 1.1 | 0.008 | 92 | 37 | 2.5 | > 50 | 2360 | 0.002 | 17 | 0.025 | 575 (≈ 1550 µM) | 20 | 602 (≈ 1630 µM) | 100 | 27 | > 10 | > 50 | 10 | -1.1 | remaining at 4 h [19]: 100%; IC50 (Thromboxane A2 receptor): > 25 µM; solubility [20]: 583 µg/mL (≈ 1570 µM) |
| COc1ccc(C(C)=O)cc1CSc1nc2cc(F)ccc2n1CC(=O)O | > 50 | 1.2 | 0.002 | 95 | 10 | 0.9 | > 50 | 919 | 0.014 | 60 | 0.005 | 484 (≈ 1250 µM) | 36 | 399 (≈ 1030 µM) | 100 | 19 | > 10 | 15 | 20 | -0.8 | microsomal CLint [21]: 13 µL/min/mg; remaining at 4 h [19]: 100%; IC50 (Thromboxane A2 receptor): > 25 µM; solubility [20]: 583 µg/mL (≈ 1500 µM) |
